Columns and labels:
[1] = Volume of distribution at steady state in Beagle dog at 1 mg/kg, iv and 3 or 5 mg/kg, po; type: ADME, organism-based, Canis lupus familiaris; details: in vivo, read-out: Vdss
Summary of the method: (§1)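 Male mice, rats, dogs and cynomolgus monkeys, fasted overnight, fed after dosing. Intravenous dose 1 mg/kg in saline or 12% sulfobutyl ether β-cyclodextrin; oral arm 3 or 5 mg/kg in 0.5% methylcellulose. Steady-state volume derived from plasma concentration−time data; mean ± SD for n = 3, individual values for n = 2.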

[2] = Apparent permeability across RRCK cells; type: ADME, cell-based, Canis lupus familiaris, MDCKII-LE; details: dog, MDCK
Summary of the method: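 Passive permeability measured in Ralph−Russ canine kidney (RRCK) cells, a low-transporter line isolated from Madin−Darby canine kidney cells; reported as P_app (10⁻⁶ cm/s).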

Hepatocyte = assay: Intrinsic apparent clearance in human hepatocytes assessed per 10^6 cells; type: ADME, cell-based
Summary of the method: (§2)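 Stability incubations in NADPH-supplemented human liver microsomes or cryopreserved human hepatocytes. Total apparent intrinsic clearance scaled from the in vitro half-life; microsomes reported per mg protein, hepatocytes per 10⁶ cells.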

[3] = Tmax in Wistar rat at 3 or 5 mg/kg, po; type: ADME, organism-based; details: in vivo
Summary of the method: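 Male animals (CD-1 mice 25−35 g, cannulated Wistar-Han rats 250 g, beagle dogs 12 kg, cynomolgus monkeys 7 kg), fasted overnight and fed 1.0 or 2.0 h after dosing, water ad libitum. Oral dose 3 or 5 mg/kg in 0.5% methylcellulose. Parameters calculated from plasma concentration−time data; mean ± SD for n = 3, individual values for n = 2.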

[4] = Plasma clearance in Beagle dog at 1 mg/kg, iv and 3 or 5 mg/kg, po; type: ADME, organism-based, Canis lupus familiaris
Summary of the method: (§3)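 Male CD-1 mice (25−35 g), cannulated Wistar-Han rats (250 g), beagle dogs (12 kg) and cynomolgus monkeys (7 kg), fasted overnight and fed 1.0 or 2.0 h after dosing. iv 1 mg/kg in saline or 12% sulfobutyl ether β-cyclodextrin; po 3 or 5 mg/kg in 0.5% methylcellulose. Parameters calculated from plasma concentration−time data; mean ± SD for n = 3, individual values for n = 2.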

Liver microsome = assay: Intrinsic apparent clearance in human liver microsomes; type: ADME; summary of the method: as §2
[5] = target: T1, Myeloperoxidase (Homo sapiens) (UniProt P05164); assay: Inhibition of peroxidase activity of MPO isolated from human polynuclear leukocytes using Amplex Red as substrate assessed as formation of resorufin by measuring ratio of Kinact to Ki measured every 20 secs by spectrophotometric analysis
T1 sequence (whole entry): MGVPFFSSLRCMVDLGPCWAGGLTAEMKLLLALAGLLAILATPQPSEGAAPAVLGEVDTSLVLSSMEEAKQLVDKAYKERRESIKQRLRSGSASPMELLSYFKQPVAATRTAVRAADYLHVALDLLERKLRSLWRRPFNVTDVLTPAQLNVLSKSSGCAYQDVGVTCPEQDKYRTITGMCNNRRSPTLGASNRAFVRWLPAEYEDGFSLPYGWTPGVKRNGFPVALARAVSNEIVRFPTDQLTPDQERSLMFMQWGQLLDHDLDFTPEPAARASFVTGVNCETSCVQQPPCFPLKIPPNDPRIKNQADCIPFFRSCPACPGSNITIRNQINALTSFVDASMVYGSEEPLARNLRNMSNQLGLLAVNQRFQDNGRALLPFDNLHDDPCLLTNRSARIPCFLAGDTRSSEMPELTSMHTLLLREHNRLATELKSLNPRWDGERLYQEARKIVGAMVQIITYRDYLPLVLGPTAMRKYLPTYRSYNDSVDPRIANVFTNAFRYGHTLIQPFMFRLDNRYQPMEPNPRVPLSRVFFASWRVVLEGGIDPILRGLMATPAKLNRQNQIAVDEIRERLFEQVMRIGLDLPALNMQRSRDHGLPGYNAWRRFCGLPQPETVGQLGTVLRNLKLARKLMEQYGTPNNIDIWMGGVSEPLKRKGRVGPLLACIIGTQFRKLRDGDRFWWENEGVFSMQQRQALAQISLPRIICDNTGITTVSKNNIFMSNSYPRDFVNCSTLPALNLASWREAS
Summary of the method: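 Enzyme purified from human polynuclear leukocytes. Buffer: 50 mM sodium phosphate pH 7.4, 150 mM NaCl, 1 mM DTPA, 2 μM H2O2, 30 μM Amplex Red, inhibitor or DMSO. Resorufin fluorescence (ex 530/em 580) read every 20 s at room temperature. Progress curves fitted for kobs at each concentration. kinact/KI derived from the kobs versus [I] fit or slope. Geometric mean of at least two experiments.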

[6] = Elimination half life in Beagle dog at 1 mg/kg, iv and 3 or 5 mg/kg, po; type: ADME, organism-based, Canis lupus familiaris; details: in vivo, read-out: beta t1/2 (converted); summary of the method: as §3
[7] = Elimination half life in Wistar rat at 1 mg/kg, iv and 3 or 5 mg/kg, po; type: ADME, organism-based; details: in vivo, read-out: beta t1/2 (converted); summary of the method: as §3
Myeloperoxidase [8] = target: T2, Myeloperoxidase (Homo sapiens, UniProt P05164); assay: Irreversible inhibition of MPO in LPS-stimulated human whole blood after 4 hrs by Amplex Red/H2O2-based fluorescence plate reader analysis
T2 sequence (P05164 whole entry): T1 sequence (whole entry)
Summary of the method: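 Heparinized whole blood from healthy human volunteers, stimulated with bacterial LPS and incubated with compound for 4 h. MPO captured on anti-MPO antibody plates and washed; residual activity measured with Amplex Red and H₂O₂. IC₅₀ reported as geometric mean [90% CI].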

[9] = Volume of distribution at steady state in Wistar rat at 1 mg/kg, iv and 3 or 5 mg/kg, po; type: ADME, organism-based; details: in vivo, read-out: Vdss; summary of the method: as §1
[10] = target: T1, Myeloperoxidase (Homo sapiens); assay: (§4) Inhibition of peroxidase activity of MPO isolated from human polynuclear leukocytes using Amplex Red as substrate assessed as formation of resorufin measured every 20 secs by spectrophotometric analysis
Myeloperoxidase [11] = target: T2, Myeloperoxidase; assay: as §4
[12] = Fraction unbound in human plasma by equilibrium dialysis method; type: ADME, cell-free
Summary of the method: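 Fraction unbound in human plasma measured by equilibrium dialysis; mean of three individual determinations.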

## COc1ccc(-c2cc(=O)[nH]c(=S)n2CCN)c(OC)c1
[1]
  Vd: 3.66 L/kg
[2]
  Papp: 3.5 ×10⁻⁶ cm/s
Hepatocyte
  CLH(app): 2.9 µL/min
[3]
  Tmax: 22.8 min
[4]
  clearance: 13.4 mL/min/kg
Liver microsome
  CLH(app): 8.8 µL/min/mg
[5]
  log(ratio): 4.13
[6]
  half-life: 342 min
[7]
  half-life: 66 min
Myeloperoxidase [8]
  IC50: 500 nM
[9]
  Vd: 3.71 L/kg
[10]
  pKinact: 2.61
Myeloperoxidase [11]
  Ki: 174 nM
[12]
  fraction unbound: 0.7

## COc1ccc(-c2cc(=O)[nH]c(=S)n2CCO)c(OC)c1
[1]
  Vd: 1.33 L/kg
[2]
  Papp: 13 ×10⁻⁶ cm/s
Hepatocyte
  CLH(app): < 6 µL/min
[3]
  Tmax: 78 min
[4]
  clearance: 11.9 mL/min/kg
Liver microsome
  CLH(app): < 8 µL/min/mg
[5]
  log(ratio): 4.47
[6]
  half-life: 318 min
[7]
  half-life: 15 min
Myeloperoxidase [8]
  IC50: 2000 nM
[9]
  Vd: 0.82 L/kg
[10]
  pKinact: 2.34
Myeloperoxidase [11]
  Ki: 151 nM
[12]
  fraction unbound: 0.5

## COc1ccc(Cl)cc1-c1cc(=O)[nH]c(=S)n1CC(N)=O [PF-06282999]
[1]
  Vd: 0.54 L/kg
[2]
  Papp: 1.6 ×10⁻⁶ cm/s
Hepatocyte
  CLH(app): < 6 µL/min
[3]
  Tmax: 46.8 min
[4]
  clearance: 3.39 mL/min/kg
Liver microsome
  CLH(app): < 8 µL/min/mg
[6]
  half-life: 132 min
[7]
  half-life: 45 min
[9]
  Vd: 2.13 L/kg
[10]
  pKinact: 2.43

## COc1ccc(OC)c(-c2cc(=O)[nH]c(=S)n2CC(N)=O)c1
[1]
  Vd: 1.03 L/kg
[2]
  Papp: 1.1 ×10⁻⁶ cm/s
Hepatocyte
  CLH(app): < 6 µL/min
[3]
  Tmax: 40.2 min
[4]
  clearance: 7.07 mL/min/kg
Liver microsome
  CLH(app): < 8 µL/min/mg
[5]
  log(ratio): 4.09
[6]
  half-life: 168 min
[7]
  half-life: 22.8 min
Myeloperoxidase [8]
  IC50: 1500 nM
[9]
  Vd: 0.83 L/kg
[10]
  pKinact: 2.38
Myeloperoxidase [11]
  Ki: 347 nM
[12]
  fraction unbound: 0.6

## COc1ccc(-c2cc(=O)[nH]c(=S)n2CC(N)=O)c(OC)c1
[1]
  Vd: 0.3 L/kg
[2]
  Papp: 0.8 ×10⁻⁶ cm/s
Hepatocyte
  CLH(app): < 6 µL/min
[3]
  Tmax: 30 min
[4]
  clearance: 1.31 mL/min/kg
Liver microsome
  CLH(app): < 8 µL/min/mg
[5]
  log(ratio): 4.03
[6]
  half-life: 204 min
[7]
  half-life: 45.6 min
Myeloperoxidase [8]
  IC50: 2600 nM
[9]
  Vd: 1.23 L/kg
[10]
  pKinact: 2.41
Myeloperoxidase [11]
  Ki: 372 nM
[12]
  fraction unbound: 0.5

From ChEMBL document CHEMBL3632461 (J Med Chem, 2015)
